# BaF3 tox = parental Ba/F3 cell viability inhibition, counter-screen for JAK2V617F inhibitor project, murine pro-B, CellTiter-Glo luminescence; CellTiter-Glo ATP luminescence; inhibition, % at 5.6 µM; hit rate 1.1% among 220,000; AID 1486, 2009;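 active means inhibition above a per-campaign cutoff, the mean inhibition of all tested compounds plus 3 SD, cut at about 27% in these data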;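 further: 0% = DMSO wells and 100% = JAK Inhibitor I control wells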
# KLF5 inhibitor = KLF5 expression inhibitors, primary screen, DLD-1 cells, luminescence. DLD-1 KLF5 promoter-luciferase reporter. hit rate 0.23% among 290,000. inhibition, % at 5 µM;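 active means inhibition above a per-plate limit of that plate's mean compound inhibition plus 3 SD, cut at about 60% in these data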;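 further: 0% = DMSO wells and 100% = LY294002 at 200 µM; higher means less KLF5 promoter-driven luciferase light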
# bCat nuc transl = modulators of beta-catenin nuclear translocation, primary screen, imaging, HeLa cells, immunofluorescence, high-content; hit rate 0.3% among 190,000; nuclear translocation activity, % at 5 µM; AID 1665, 2009;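 active means nuclear translocation activity above 50% at 5 µM, with a well cell count of 50 or more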;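 further: per-cell ratio of nuclear to cytoplasmic median beta-catenin stain intensity; plate controls were DMSO negative control for no effect and GSK-3 inhibitor IX positive control for full effect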
#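 System: HeLa cells, endogenous beta-catenin; compound dosing: 5 µM primary single dose, 0.1% DMSO, 0.02–20 µM confirmation series; incubation: 24 h compound exposure at 37°C, 5% CO2; signal: beta-catenin immunofluorescence imaging with DAPI; evaluation: % activation, nuclear-to-cytoplasmic median beta-catenin signal ratio per cell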
# IEC-6 tox = cytotoxicity in IEC-6 intestinal epithelial cells, primary screen, cytotoxicity control for KLF5 inhibitor project, cell-based, luminescence | hit rate 0.78% among 290,000 | inhibition, % at 5 µM | AID 1825, 2009 | IEC-6 cytotoxicity, luminescence viability; in the data active means inhibition above about 22%;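 further: 0% = plate median of test compound wells and 100% = cytotoxic reference compound wells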
# MT stabilizer = microtubule stabilizers in HeLa cells, primary screen, imaging, high-content imaging | HeLa tubulin immunostaining HCS, 24 h; share of cells brighter than vehicle mean+2SD | % tubulin-high responders, % at 10 µM | hit rate 0.83% among 200,000 | AID 2205, 2009;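 active means plate Z-score above 3 for both tubulin-high and condensed-nucleus cell shares, with cell loss under 80%, at 10 µM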;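 further: anti alpha tubulin signal scored within the nucleus-defined area of each cell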
# Ba/F3 V617F tox = reduced viability of JAK2V617F-dependent Ba/F3 cells, primary screen, JAK2V617F inhibitor project, cell-based, Ba/F3 EpoR-JAK2V617F, luminescence | ATP luminescence | hit rate 1.1% among 220,000 | inhibition, % at 5.6 µM;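 active means inhibition above the campaign mean plus 3 SD over all tested compounds, cut at about 24% in these data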;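 further: cytokine-independent growth of Ba/F3 cells driven by EpoR plus mutant JAK2; 0% = DMSO-treated cells and 100% = JAK inhibitor I control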
# * hit, by the source's call; . = no result shown. An excerpt weighted towards active compounds, which were near 2.1% of everything screened.
SMILES,BaF3 tox,KLF5 inhibitor,bCat nuc transl,IEC-6 tox,MT stabilizer,Ba/F3 V617F tox
O=C(/C=C\c1ccc2c(c1)OCO2)NC1(C(=O)Nc2ccc3c(c2)OCO3)CCCCC1,7,-1,2,0,1,2
NS(=O)(=O)c1ccc(CNC(=O)c2cc(=O)c3ccccc3o2)cc1,.,-38,.,-2,.,.
CCc1c(C)nc2ncnn2c1N1CCCC(C(=O)Nc2cc(F)ccc2C)C1 (centres undefined),8,-23,2,1,2,4
Cc1c(NC(=O)CSc2nc(-c3ccco3)cc(C(F)(F)F)n2)c(=O)n(-c2ccccc2)n1C,1,-14,0,0,4,-4
CC(C)C(=O)NC(c1ccc(Cl)cc1Cl)c1ccc2cccnc2c1O (centres undefined),.,79*,.,13,.,.
O=C(CSc1nnc(-c2ccccc2)c(-c2ccccc2)n1)NCc1ccco1,0,-27,-2,-2,43*,-3
O=C(CCNC(=O)c1ccco1)Nc1ccccc1N1CCOCC1,6,-12,6,-2,1,0
O=C1C2C3c4ccccc4C(c4ccccc43)C2C(=O)N1c1ccncc1 (centres undefined),71*,5,0,-3,4,66*
c1ccc(-c2cnnn2-c2ccccc2)cc1,.,-51,.,2,.,.
CCOc1ccc(C(=O)c2ccc(OCC)c(N)c2)cc1N,7,-45,5,8,53*,2
COc1ccc(C2=[N+](C)CCn3cccc32)c(OC)c1,67*,-4,.,7,5,77*
O=c1[nH]c(-c2cccnc2)nc2sc(-c3ccccc3)cc12,6,-6,120*,4,20*,-2
O=C(COc1ccc(S(=O)(=O)NCc2ccccc2)cc1)NCc1cccnc1,.,2,.,1,.,.
CN(C)CCCNc1ncc(C(F)(F)F)cc1Cl,0,-17,-4,6,14*,-3
COc1ccc(OCc2cc(C(=O)NCCN3CCCc4ccccc43)no2)c(Cl)c1,.,-46,.,-4,.,.
CC(OC(=O)C1=NNC(=O)CC1)C(=O)Nc1ncc(Cl)cc1Cl (centres undefined),81*,-12,-3,-3,2,1
COc1ccc(CCNc2ncnc3sccc23)cc1OC,69*,52,1,22,2,64*
CCCCCCCCCCCCCCCC[n+]1cccc2ccccc21,82*,-5,50,28*,73,101*
O=C(NC1CCCC1)c1cc(COc2ccc3ncccc3c2)on1,44*,-33,-1,3,.,36*
CCOC(=O)c1cccc(NC(=O)Nc2ccc(OCC)cc2)c1,4,-19,-6,-1,2,4
CC(Sc1nc(-c2ccccc2)cs1)C(=O)Nc1ccc(Cl)cn1 (centres undefined),5,-47,0,-12,1,1
Cc1ccc(N/C(N)=N/c2nc(C)cc(N3CCCCC3)n2)c(C)c1,66*,10,-3,21,4,71*
CC(=O)Nc1ccc2c(CN3C(=O)NC(C)(c4ccc(C)cc4)C3=O)cc(=O)oc2c1 (centres undefined),0,21,-1,6,2,-1
Cc1cccc(NS(=O)(=O)c2cccc(C(=O)NCC(C)(C)N3CCOCC3)c2)c1,.,-33,.,1,.,.
Cc1ccccc1C(=O)Nc1ccc(Cl)cn1,2,-85,-2,-2,1,-4
SMILES,BaF3 tox,KLF5 inhibitor,bCat nuc transl,IEC-6 tox,MT stabilizer,Ba/F3 V617F tox
CC(C)CC(NS(=O)(=O)c1ccccc1)C(=O)O (centres undefined),6,-40,-4,2,1,0
CCc1nnc(NC(=O)CN2CCN(Cc3ccccc3Cl)CC2)s1,.,-4,.,4,.,.
Nc1ccc(N2CCCCCC2)cc1,59*,1,0,1,5,43*
C/C(=N\NC(N)=S)C1C2C3CC4C5CC(C42)C1C53 (centres undefined),24,5,0,1,7.4*,19
Cc1cccc(N2CCN(C(=O)C3CCN(c4nnc(-n5cccc5)s4)CC3)CC2C)c1 (centres undefined),45*,-3,1,2,3,6
NS(=O)(=O)c1ccc(CCNc2ncnc3sccc23)cc1,43*,-30,-5,1,5,33*
CCOC(=O)c1sc(-c2ccccc2)cc1NC(=O)Nc1ccc([N+](=O)[O-])cc1,5,-22,-1,-5,2,1
Cc1cccc(NC(=S)NCc2ccccc2)c1C,.,-15,.,-4,.,.
CSc1ccccc1NC(=O)CO/N=C(\C)c1cc2ccccc2o1,3,-20,.,36*,1,-2
CN(C)c1ccc2c(c1)OC(N)=C(C#N)C2c1cccc(F)c1 (centres undefined),2,-25,99*,2,8,-3
COc1ccc(OC)c(-c2csc(NC(=O)c3ccc(OCC4CCCO4)cc3)n2)c1 (centres undefined),30*,-5,9,-4,9,3
CCCCCc1ccc(OCCOCCn2c[n+](C)c3ccccc32)c(CCCCC)c1,82*,9,-1,16,79,101*
Cc1ccc2nc3sc(C(=O)N4CCCc5ccccc54)c(N)c3cc2c1,3,-2,0,7,28*,1
COc1cc(C(=O)Nc2cc(C(F)(F)F)ccc2Cl)cc(OC)c1OC,10,-2,1,-2,3,4
O=C(Cn1cnc2c(nnn2Cc2ccc(F)cc2)c1=O)Nc1ccccc1,3,3,0,-7,.,2
COc1ccc(CN=C(N)N=C(N)N)cc1Cl,22,-21,-2,0,6,4
O=C(CSc1nnnn1C1CCCCC1)Nc1ccccc1F,3,-2,0,11,3,-4
CCSc1nccc(-c2nn(-c3ccc(C)cc3)ccc2=O)n1,38*,7,133*,17,50*,31*
N=c1ccn(Cc2ccccc2Cl)cc1,65*,-15,1,5,1,81*
CC(=O)c1ccc(OCC(O)CN2CCN(CC(O)COc3ccc(C(C)=O)cc3)CC2)cc1 (centres undefined),-3,-19,-2,0,3,-2
c1ccc(CSc2nnc3ccc(-c4ccncc4)nn23)cc1,3,-8,-2,4,1,4

# Compound activity (PubChem BioAssay)
